According to ChEMBL document CHEMBL3272253, “Relationship of molecular structure to in vivo scintigraphic distribution patterns of carbon-11 labeled compounds. 3. (11C)Hydantoins” (J Med Chem, 1976):

Legend:
Format in all cases: ADME, organism-based, Canis lupus familiaris
Details in all cases: in vivo; call rule not given here
Canis familiaris [1] = assay: Drug level in iv dosed dog after 5 to 30 mins by gamma-scintillation counting analysis
In short: (§1)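 Carbon-11-labeled hydantoin, 1–59 mCi of final product, dissolved in 1–1.5% aqueous NaOH and given iv to dogs. Distribution imaged serially for up to 2 hr or more with a scintillation camera fitted with a pinhole collimator (1-cm hyperbolic aperture), with whole-body scintiphotos at about 5 and 30 min. Readout is qualitative to semiquantitative; no coincidence imaging.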

[2] = Drug level in iv dosed dog lung by gamma-scintillation counting analysis; in short: as §1
Liver = assay: Drug level in iv dosed dog liver by gamma-scintillation counting analysis; in short: as §1
Canis familiaris [3] = assay: Drug level in iv dosed dog by gamma-scintillation counting analysis; in short: as §1
[4] = Drug level in iv dosed dog kidney by gamma-scintillation counting analysis; in short: as §1
[5] = Drug excretion in iv dosed dog urine by gamma-scintillation counting analysis; in short: as §1
Brain [6] = assay: Drug level in iv dosed dog brain after 5 to 30 mins by gamma-scintillation counting analysis; in short: as §1
[7] = Drug excretion in iv dosed dog bile after 5 to 30 mins by gamma-scintillation counting analysis; in short: as §1
Brain [8] = assay: Drug level in iv dosed dog brain by gamma-scintillation counting analysis; in short: as §1
[9] = Drug excretion in iv dosed dog bile by gamma-scintillation counting analysis; in short: as §1
[10] = Drug level in iv dosed dog vein by gamma-scintillation counting analysis; in short: as §1

| Compound | Drug uptake (Canis familiaris [1]) | Drug uptake [2] | Drug uptake (Liver) | Drug uptake (Canis familiaris [3]) | Drug uptake [4] | Drug excretion [5] | Drug uptake (Brain [6]) | Drug excretion [7] | Drug uptake (Brain [8]) | Drug excretion [9] | Drug uptake [10] |
| --- | --- | --- | --- | --- | --- | --- | --- | --- | --- | --- | --- |
| CC1(c2ccccc2)NC(=O)N[11C]1=O (stereo unspecified) | Active |  |  |  |  |  |  |  |  |  |  |
| CC(C)CC1(CC(C)C)NC(=O)N[11C]1=O |  | Active | Active | Active | Active | metabolite_detected | Not Active | metabolite_notdetected |  |  |  |
| O=C1N[11C](=O)C(c2ccccc2)N1c1ccccc1 (stereo unspecified) |  |  |  |  | Active | metabolite_detected |  |  | Active | metabolite_detected |  |
| CSCCC1NC(=O)N[11C]1=O (stereo unspecified) |  | Active | Active | Active | Active | metabolite_detected |  |  |  |  |  |
| CCC1(CC)NC(=O)N[11C]1=O |  | Active | Active | Active | Active | metabolite_detected | Not Active | metabolite_notdetected |  |  |  |
| O=C1N[11C](=O)C2(N1)c1ccccc1-c1ccccc12 |  |  |  |  |  |  |  |  | Not Active |  |  |
| O=C1N[11C](=O)C(c2ccc(Cl)cc2)(c2ccc(Cl)cc2)N1 |  |  |  |  | Active | metabolite_detected |  |  | Active | metabolite_detected |  |
| O=C1N[11C](=O)C2(CCCCC2)N1 |  | Active | Active | Active | Active | metabolite_detected |  |  |  |  | Active |
| O=C1N[11C](=O)C2(CCCCCCC2)N1 |  |  |  |  |  |  |  |  | Not Active |  |  |
